# Sampled rows, rich in hits. Any-hit rate of the full collection: about 3.5%.
# MrgX1 antagonist = antagonists of human MrgX1 receptor, primary screen, HEK293 cells, Fluo-4 calcium flux; BAM8-22 antagonism; hits give low values; B-score at 10 µM; 1.3% of 310,000 active; AID 588676, 2011;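 active means calcium-response B-score plate-corrected more than 3 library SD below zero, starting fluorescence within 5 deviations, no agonist response on first addition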;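 further: peak minus trough fluorescence over baseline after final BAM8-22 challenge near maximal dose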
# MrgX1 ag = agonists of human MrgX1 receptor, primary screen, HEK293 cells, Fluo-4 calcium flux | Mas-related G-protein coupled receptor member X1 (Homo sapiens), Q96LB2 | Fluo-4 calcium fluorescence, agonist mode; hits give high values | B-score at 10 µM | 0.44% of 310,000 active | AID 588627, 2011;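 active means calcium response B-score plate-corrected fluorescence ratio at least 3 library SD, with starting fluorescence B-score inside 5 SD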
#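 Test system: HEK293 cells stably expressing human MrgX1 receptor; Input: fifteen thousand cells per well; Dosing: compound delivered in addition one of three; Schedule: overnight seeding, then 1 h dark dye loading; Technique: Fluo-4 NW calcium fluorescence; Measure: B-scored fluorescence response ratio; Controls: positive and negative controls per plate.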
# MrgX1 allo act = positive allosteric modulators of MrgX1, primary screen, HEK293 cells, Fluo-4 calcium flux | 0.63% of 310,000 active | B-score at 10 µM | FDSS; hits give high values;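 active means plate-corrected calcium response at least 3 library SD above typical, normal starting fluorescence, not activating the receptor alone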;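 further: compound read alongside a low EC10 to EC30 dose of BAM8-22 agonist; peak minus trough fluorescence over baseline measured at the second addition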
# RGS4 act = RGS4 potentiators or activators, primary screen, cell-based, HEK293 M3R inducible RGS4, calcium flux; B-score at 10 µM; carbachol calcium flux Fluo4; hits give low values; 0.92% of 310,000 active; AID 463111, 2010;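 active means B-score of the integrated calcium signal more than 4 SD below the library mean, with starting fluorescence not abnormally high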;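 further: negative B-score means reduced calcium response which marks RGS4 activation or potentiation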
#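 Also added: carbachol at ECmax as muscarinic agonist stimulus; Assay system: HEK293 cells with stable M3R and inducible RGS4; Timing: overnight RGS4 induction, 30 min dye load 37 °C, 20 min compound RT; Measured by: Fluo4-AM (2 µM) calcium-flux fluorescence, kinetic read.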
# RGS4 block = RGS4 inhibitors, primary screen, cell-based, HEK293 M3R inducible RGS4, calcium flux; Regulator of G-protein signaling 4 (Homo sapiens), P49798; Fluo-4 calcium flux; hits give high values; triggered by carbachol at its EC20; B-score at 10 µM; 0.45% of 310,000 active; AID 463165, 2010;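 active means B-score, a plate-corrected calcium signal, over three deviations above library mean, with baseline fluorescence within five deviations of library mean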;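 further: RGS4 expression induced by doxycycline in cells with stable M3 receptor; B-score is computed from the integrated fluorescence ratio over baseline after carbachol; higher B-score means a larger calcium signal and so more RGS4 inhibition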
# Target sequence (P49798 whole entry, looked up): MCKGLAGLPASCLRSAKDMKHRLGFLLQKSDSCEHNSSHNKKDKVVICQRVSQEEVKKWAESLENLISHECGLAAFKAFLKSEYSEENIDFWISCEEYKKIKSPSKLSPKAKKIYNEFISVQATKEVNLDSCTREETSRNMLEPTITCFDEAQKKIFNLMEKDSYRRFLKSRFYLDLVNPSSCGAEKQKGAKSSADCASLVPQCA
# RGS4 block valid = enhanced carbachol calcium response, M3R/RGS4 cells, RGS4 inhibitor project, cell-based, validation screen, HEK293 M3R/RGS4, calcium flux. shares compounds with RGS4 block. carbachol calcium Fluo-4 fluorescence; carbachol added at its EC20; 0 = buffer wells, 100 = carbachol control. calcium response, % at 10 µM. 65% of 1,700 active;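 active means duplicate-averaged calcium response above the buffer-only control mean plus 5 SD of those controls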;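 further: integrated fluorescence ratio F max minus min over baseline F0; higher response in RGS4-induced cells means RGS4 inhibition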
# RGS4 uninduced = carbachol calcium response in non-induced M3R cells, confirmation, counter-screen for RGS4 inhibitor project, cell-based, HEK293 M3R. carbachol calcium Fluo-4; submaximal (EC20) carbachol stimulus; buffer wells 0%, carbachol control wells 100%. shares compounds with RGS4 block. activity (percent), % at 10 µM. 20% of 1,900 active. AID 493000, 2010; call rule not given here;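 further: RGS4 induction absent so cells express M3R without RGS4; higher means more calcium signal and flags a non-specific hit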
# M3R basal Ca ctr = signal in non-induced cells without carbachol, RGS4 inhibitor counter-screen; calcium response (agonist-mode artifact), % at 10 µM; 22% of 1,900 active; shares compounds with RGS4 block; HEK293 M3R/RGS4 non-induced, Fluo-4 calcium, no carbachol; normalised: buffer wells 0%, carbachol wells 100%;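 active means duplicate-averaged calcium rise in uninduced cells above buffer wells' mean plus 5 SD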
# * = called active by the depositor; i = inactive; . = no result given.
SMILES,MrgX1 antagonist,MrgX1 ag,MrgX1 allo act,RGS4 act,RGS4 block,RGS4 block valid,RGS4 uninduced,M3R basal Ca ctr
COc1ccc(NC(=O)/C(Cl)=C(/Cl)S(=O)(=O)Cc2ccc(C)cc2)cn1,.,.,.,i,12*,24.0%*,i,7.5%*
CCCCC1=CC2=C(c3ccco3)C(=O)C(C)(OC(=O)c3ccc(OC)cc3)C(=O)C2=CN1Cc1ccccc1 (stereo not given),-5.36*,i,i,i,i,i,i,i
CC(=O)N1CC(=O)N=C1SCC(=O)Nc1nc(-c2ccccc2)c(-c2ccccc2)s1,i,i,i,i,8.68*,29.0%*,i,i
CC[N+]1(CC(O)COC2CC(C)CC(C)(C)C2)CCOCC1 (stereo not given),i,i,i,i,i,.,.,.
C/C(=N\N=C1\NC(=O)C(CC(=O)Nc2ccc(C)c(Cl)c2)S1)C(C)C (stereo not given),i,i,i,i,i,.,29.5%*,i
COc1ccc(Cl)cc1S(=O)(=O)N1CCC(C(=O)NCc2ccccn2)CC1,i,i,i,i,i,.,.,.
COc1cc(/C=N/NC(=O)c2cc(-c3cccc(OC(C)C)c3)nc3ccccc23)ccc1O,i,i,i,i,i,.,.,.
CN1C/C(=C/c2ccncc2)C(=O)/C(=C/c2ccncc2)C1,i,i,i,i,20.6*,80.0%*,i,i
CC(=O)N1N=C(c2c(-c3ccccc3)c3cc(C)ccc3[nH]c2=O)CC1c1ccco1 (stereo not given),i,i,i,i,i,.,i,i
COc1cccc(/C=N/NC(=O)CSc2ccccc2C)c1OC,i,i,i,i,i,i,i,i
O=c1c2ccccc2nc(/C=C/c2ccc(O)cc2)n1CCc1ccccc1,i,i,i,i,i,.,.,.
CCOC(=O)/C(=C/c1ccc(OC(=O)c2ccncc2)cc1)C(C)=O,i,29.1*,i,i,7.63*,27.5%*,41.5%*,16.0%*
CC(=O)Nc1sc(NC(=O)c2ccco2)nc1-c1cccs1,i,i,i,i,i,.,.,.
C#CC1(NC(=O)NCCCC)CCCCC1,i,i,i,i,i,.,.,.
NNC(=O)c1ccc(CSc2n[nH]c(=O)[nH]c2=O)cc1,i,i,i,i,i,.,.,.
COc1cc(/C=C2\C(=O)ON=C2c2ccccc2)cc(Cl)c1O,i,89.5*,i,-7.86*,13*,40.0%*,i,253.0%*
COc1ccc(C(=O)C2CCCN(Cc3nc4ccccc4nc3C)C2)cc1OC (stereo not given),i,i,i,i,i,.,.,.
O=C(COC(=O)/C=C/c1cccs1)Nc1nc(-c2ccccc2)cs1,i,i,i,i,14.8*,50.5%*,53.0%*,i
CCCn1c(/N=C/c2c[nH]c3ccccc23)nc2ccccc21,i,i,i,i,5.07*,8.0%*,i,i
COc1ccc(OC)c(C2CC(c3c(-c4ccccc4)c4cc(Cl)ccc4[nH]c3=O)=NN2S(C)(=O)=O)c1 (stereo not given),i,i,i,i,i,.,49.0%*,35.5%*
COC(=O)Cc1[nH]nc2c1C1(C(=O)N(Cc3ccc(Cl)cc3)c3ccccc31)C(C#N)=C(N)O2 (stereo not given),i,i,i,i,5.11*,6.5%*,i,i
CC1=NN(c2ccc(C)cc2C)C(=O)C1C(c1ccccc1)C1C(=O)N(c2ccc(C)cc2C)N=C1C (stereo not given),i,i,i,i,i,.,.,.
c1ccc(-n2cnc3cc(NCc4cccs4)ccc32)cc1,i,i,i,i,i,.,.,.
